Variants at the floor of the assay were thinned out. Some results are limits rather than exact numbers.

B1: tRNA (parent)
chain: GUUCCGUUGGCGUAAUGGUAACGCGUCUCCCUCCUAAGGAGAAGACUGCGGGUUCGAGUCCCGUACGGAACG

Variants of B1 are the subject of this data set. Nature of the data set: yeast fitness relative to wild type (ratio to wild type); higher = fitter; tRNA-Arg(CCU), competitive growth, 37 C, YPD. An outline of the steps: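 Amplicons of the tRNA-Arg(CCU) gene were sequenced, 100-nucleotide paired-end, from the start population and from each end population of a pooled yeast competition. The competition, in six parallel replicates, lasted 24 hours in YPD at 37°C. Fitness relative to wild type was calculated from changes in genotype frequencies. Genotypes had to have ≥ 100 starting reads, and estimates < 0.5 were set to 0.5.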
Consider GUUCAGUUGGCGUAAUGGUCACGCGUCUCCCUCCUAAGGAGAAGACUGCGGGUUCGUGUCCCGUACGGAACG [C5A A20C A57U], for which the yeast fitness is at most 0.5.
As for GUUCAGUUGGCGUGAUGGUAAGGCGUCUCCCUCCUAAGGAGAAGACUGCGGGUUCGAGUUUCGUACGGAACG [C5A A14G C22G C60U C61U], the figure is at most 0.5.
Turning to GUUCAGUUGGCGUAAUGGUCACGCGUCUCCCUCCUAAGGAGAAGACUGCGGGUUCGAGUCUCGUACGGAACG [C5A A20C C61U], the yeast fitness was at most 0.5.
The figure for GUUCAGUUGGCGUAUUGGUAACGCAUCUCCCUCCUAAGGAGAAGACUGCGGGUUCGAGCCCCGUACGGAACG [C5A A15U G25A U59C] is at most 0.5; for GUUCAGUUGGCGUAGUGGUAACGCGUCUCCCUACUAAGGAGAAGACUGCGGGUUCGAGUCUCGUACAGAACG [C5A A15G C33A C61U G67A] it is at most 0.5.
As for GUUCAGUUGGCGUAUUGGUAACGCGUCUCCGUCCUAAGAAGAAGACUGUGGGUUCGAAUCCCGUACAGAACG [C5A A15U C31G G39A C49U G58A G67A], the figure is at most 0.5.
For GUUUCGUUGGCGUAAUGGUAACGCGUCUCCCGCCUAAGGAGAAGACUGCGGGUUCGGGUCCCGUACGGAACG [C4U U32G A57G], the yeast fitness was at most 0.5.
Turning to GUUUCGUUGGCGUAAUGGUAACGCGUCUCCCUCCUAAGGAGAAGACAGCGGGUUCGAGUCCCGUACAGAACG [C4U U47A G67A], the yeast fitness stood at 0.607.
As to GUUCAGUUGGCGUGAUGGUAAGGCGUCUCCCUCCUAUGGAGAAGACUGCGGGUUCGAGUCCCGUACGGAACG [C5A A14G C22G A37U], the yeast fitness turned out to be 0.683.
For GUUUCGUUGGCGUAAUGGUAACGCGUCUCCCUCCUAAGGAGAAGACUGCGGGUACGAGUCCUGUACGGAACG [C4U U54A C62U], the yeast fitness is at most 0.5.
The figure for GUUUCGUUGGCGUAAUGGUAACGCGUCCCCCUCCUAAGGAGAAGACUGCGGGUUCGAGUCCCGUACGGAACG [C4U U28C] is 1.02; for GUUUCGUUGGCGUAAUGGUAACGCGUCGCCCUCCUAAGGAGAAGACUGCGGGUUCGAGUCCCGUACGGAACG [C4U U28G] it is 0.772.
As for GUUUCGUUGGCGUAAUGGUAACGCGUCUCCCUCCUAAGGAGAAGACAGCGGGUCCGAGUCACGUACGGAACG [C4U U47A U54C C61A], the figure is at most 0.5; as for GUUCAGUUGGCGUAAUGGUCGCGCGUCUCCCUCCUAAGGAGAAGACUGCGGGUUCGAGUCCCGUGUGGAACG [C5A A20C A21G A65G C66U], at most 0.5; as for GUUCAGUUGGCGUACUGGUAACGCGUUUCUCGCCAACGGAGAAGACUGCGGGUACGAGUCCCGUACGGAACG [C5A A15C C27U C30U U32G U35A A37C U54A], at most 0.5.
On to GUUCAGUUGGCGUGAUGGUAACGCGUCUCCCUCCUAGGGAGAAGACUGGGGGUUUCAGUCCCGUACGAAACG [C5A A14G A37G C49G C55U G56C G68A], for which the yeast fitness is at most 0.5.
As for GUUCAGUUGGCGUCAUGGUAACGCGACUCCCUCUUAAGGAGAAGACUGCGGGUUGGAGUCCCGUACGGAACG [C5A A14C U26A C34U C55G], the figure is at most 0.5; as for GUUUCGUUGGCGUAAUGGUAACGCGUCCUCCUCCUAAGGAGAAGACUGCGGGUUCGAGUCCCCUUCGGAACG [C4U U28C C29U G63C A65U], at most 0.5; as for GUUUCGUUGGCGUAAUGGUAACGCGUCUCCCUCCUAAGGAGAAGACAGCGCGUUCGAGUCCCGUACGGAUCG [C4U U47A G51C A70U], at most 0.5.
As for GUUCAGUUGGCGUAGUGGUAACGCGUCUCCCUCCUAAGGAGAAGACUGCGGGUUCGAGUCACGUACGGAACG [C5A A15G C61A], the yeast fitness is at most 0.5.
Turning to GUUCAGUUGGCGUCAUGGUAACGCGUCUCCCUCCUAAGGAGAAGACUGAGGGUUCGAGUCCCGUACGGAACG [C5A A14C C49A], the yeast fitness was at most 0.5.
GUUUCGUUGGCGUAAUGGUAACGCGCCUCCCUCCUAAGGAGUAGACUGCCGGUUCGAGUCCCGUUCGGAACG [C4U U26C A42U G50C A65U]: the yeast fitness amounted to 0.552.
In the case of GUUCAGUUGGCGUACUGGUAACGCGUCUACCUCCUAAGGAGAAGACUGCGGGUUCGAGUGCCGUACGGAACG [C5A A15C C29A C60G], the yeast fitness was at most 0.5.
On to GUUCAGUUGGCGUGAUGGUAACGGGUCUCCUUCCUAAGGAGAGGACUGCGGGUUCGAGUCCCGUACGGAACG [C5A A14G C24G C31U A43G], for which the yeast fitness is at most 0.5.
As for GUUCAGUUGGCGUGAUGGUAACGCGUCUCCCUCCUAAGGAGAAGACUGCGGGUUAGAGUCCCGUACGGAUCG [C5A A14G C55A A70U], the figure is at most 0.5; as for GUUCAGUUGGCGUAAUGGUUACGCGUCUCCGUCCUAAGGAGAAGACUGCGGGUUCGAGUCCCGUACGGAACG [C5A A20U C31G], 0.585; as for GUUUCGUUGGCGUAAUGGUAACGCGUCUCCCGCCUAAGGCGAAGACUGCGGGUUCGAGUCCCGUACGGAACG [C4U U32G A40C], 0.57.
The figure for GUUCAGUUGGCGUCAUGGUAUCGCGUCUCCCUCUUAACGAGAAGACUGCGGGUUCGAGUCCCGUACGGAACG [C5A A14C A21U C34U G38C] is at most 0.5.
The figure for GUUUCGUUGGCGUAAUGGUAACGCGUCUCCCUCCCAAGGAGAAGACUGCGGGUUCGAGUCCCGUACGGAUCG [C4U U35C A70U] is 0.711; for GUUCAGUUGGCGUCAUGGUAACGCGUCUCCCUCCUAAGGAGAAGGCUGCGGGUUCGAGUCCCGUACGGAACG [C5A A14C A45G] it is at most 0.5.
As for GUUCAGUUGGCGUACUGGUAACGCGUCUACCUCCUAAGGAGCAGGCUGCGGGUUCGAGUCCCGUACGGAACG [C5A A15C C29A A42C A45G], the yeast fitness came to 0.551.
Consider GUUCAGUUGGCGUAUUGGUAACGAAUCUCCCUCCUAAGGAGAAGACCGCGGCUUCGAGUCCCGUACGGAACG [C5A A15U C24A G25A U47C G52C], for which the yeast fitness is at most 0.5.
As for GUUCAGUUGGCGUGAUGGUGACGCGUCUCACUCCUAAGGUCAAGACUGCGGGUUCGAGUCGCCUACGGAACG [C5A A14G A20G C30A A40U G41C C61G G63C], the figure is at most 0.5.
As to GUUCAGUUGGCGUUAUGGUAACGUGUCUCCCUCCUAAGGCGAAGACUGCGGGUUCGAGUCCCGUACGGAACG [C5A A14U C24U A40C], the yeast fitness is 0.564.
Take GUUCAGUUGGCGUAUUGGUAACGCGUCUCCGUCCUAAGAAGAAGACUGCGGGUUCGUGUACCGUACGGAACG [C5A A15U C31G G39A A57U C60A]: the yeast fitness was at most 0.5.
The figure for GUUUCGUUGGCGUAAUGGUAACGCGUCUCCCUCCAAAGGAGAUGACUGCGGGUUCGAGUCCUGUACCAAACG [C4U U35A A43U C62U G67C G68A] is at most 0.5; for GUUUCGUUGGCGUAAUGGUAACGCGUCUCCCACCUAAGGAGAAGACUGCGGGUUCGAGUCCCGUACGGUACG [C4U U32A A69U] it is 0.601; for GUUUCGUUGGCGUAAUGGUAACGCGUCUCCCACCCAAGGAGAAGACUGCGGGUUCGAGUCCCGUACGGAACG [C4U U32A U35C] it is 0.511.

The values are drawn from the RNAGym collection of RNA variant scans (doi:10.1126/science.aae0568).
